In the library only some 1.8% were active in any assay of this set; here they are far more common.
Apaf-1 inh – inhibitors of human Apaf-1 apoptosome | reconstituted apoptosome caspase-3 activity, DEVD-Rh110 fluorescence | inhibition, % at 20 µM | 0.71% of 330,000 active; active = inhibition of at least 40% at 20 µM
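Medium: Hepes buffer, pH 7.5 / System: biochemical Apaf-1 apoptosome reconstitution / Measured by: Rh110 fluorescence, excitation 480 nm, emission 540 nm / Times: compound with Apaf-1, dATP, procaspase-3 30 min, then 50 min reaction, room temperature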
ZTA counter – ZTA (EBV) inhibition in EBNA-1 counter-screen; inhibition, % at 11 µM; AID 2234; ZTA-DNA binding, fluorescence polarization; 0.15% of 320,000 active; in the data active = inhibition above about 33%
GSTO1 inh – GSTO1 inhibition, counter-screen for RBBP9 inhibitors. recombinant GSTO1, activity-based probe fluorescence polarization. inhibition, % at 5.96 µM. P78417. 1.1% of 300,000 active;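 active = inhibition above the campaign mean inhibition plus 3 SD, cut at about 35% in these data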
EBNA-1 inh – blocks EBNA-1 binding to DNA | inhibition, % at 14.8 µM | EBNA-1 DNA binding, fluorescence polarization | AID 1950 | 0.34% of 300,000 active; in the data active = inhibition above about 28%
procasp3 activ – activators of human procaspase-3; recombinant procaspase-3 D3A, Ac-DEVD-pNA absorbance 405 nm; P42574; activation, % at 8.5 µM; 0.11% of 330,000 active;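 active = activation above the mean of all tested compounds plus 3 SD, cut at about 21% in these data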
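Evaluation: percent activation relative to control range; Material: Procaspase-3 D3A mutant, all three cleavage aspartates alanine; Compound: single dose, 8.5 µM nominal compound, 0.8% DMSO; Replication: one well per compound; Signal: absorbance at 405 nm, 0 and 120 min; Schedule: 1 h preincubation plus 2 h reaction at 25 °C.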
procasp7 counter – counter-screen for procaspase-3 activators: activators of human procaspase-7. recombinant procaspase-7, Ac-DEVD-pNA absorbance 405 nm; D23A/D198A/D206A triple mutant, cannot self-cleave; scale: DMSO 0, 5 µM enzyme 100. activation, % at 8.5 µM. 0.093% of 330,000 active;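 active = percent activation above the screen-wide mean plus 3 SD, cut at about 25% in these data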
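System: Uncleavable procaspase-7 mutant enzyme; Amount: 2 µM procaspase-7 mutant as dispensed; Schedule: 1 h compound preincubation, 2 h substrate cleavage, 25 °C; Measured by: 405 nm absorbance of p-nitroaniline; Evaluation: percent activation from buffer-corrected 0–120 min absorbance change; Control set: low DMSO alone, high DMSO plus 5 µM PC-7.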
Apaf-1 inh conf2 – confirmation of Apaf-1 inhibitors | shares compounds with Apaf-1 inh | reconstituted apoptosome, caspase-3 DEVD-Rh110 fluorescence | inhibition, % at 20 µM | 25% of 1,800 active | AID 504614;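 active = mean inhibition of at least 40% at 20 µM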
Rh110 quench – interferes with Rh110 fluorescence, flagging false Apaf-1 inhibitors. shares compounds with Apaf-1 inh. Rh110 fluorescence interference, quenched caspase reaction. activation (fluorescence interference), % at 20 µM. 1,800 tested, under 10 active. AID 504615;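 active = signal rise of 40% or more at 20 µM, treated as a fluorescence artifact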
Apaf1 inh interf – shows fluorescence interference in the Apaf-1 inhibitor assay format | 460 tested, under 10 active | AID 588538 | shares compounds with Apaf-1 inh | fluorescence interference counterscreen, Apaf-1 assay format | IC50, µM; call rule not given here
Of the large screens only hits and unclear results are named; the others gave an inactive call (follow-up assays come after a bar, where shown).

Cc1ccc2c(C)c(C(=O)Nc3ccc(S(N)(=O)=O)cc3)oc2c1C	none
CC1CCCCC12NC(=O)N(CC(=O)N1CCN(C(=O)c3ccco3)CC1)C2=O (configuration not stated)	none (no result: GSTO1 inh, EBNA-1 inh)
Cc1nn(CCCC(=O)NCc2ccc(F)cc2)c(=O)c2nccn12	none
Cc1cc(C(C)(C)CC(C)(C)C)ccc1OCCOCC[N+](C)(C)Cc1ccccc1	Apaf-1 inh 86 | Apaf-1 inh conf2 59 | Rh110 quench inactive | Apaf1 inh interf inactive
Cc1nc(C(=O)NNC(=O)Nc2ccccc2)cs1	Apaf-1 inh 56.7 | Apaf-1 inh conf2 inactive | Rh110 quench inactive
CC1CC(C)(C)CC2(C1)NC(=O)N(CC(=O)N(Cc1ccccc1)c1ccccc1)C2=O (configuration not stated)	none
COc1cccc(NC(=O)CN(C)CC(=O)c2c(C)[nH]c3ccccc23)c1	none (no result: GSTO1 inh, EBNA-1 inh)
CCOc1ccc(NC(=S)Nc2cccc3ccccc23)cc1	Apaf-1 inh 66.0 | Apaf-1 inh conf2 inactive | Rh110 quench inactive
CCOc1ccccc1N1CCN(C(=O)C2c3ccccc3Oc3ccccc32)CC1	Apaf-1 inh 41 | Apaf-1 inh conf2 40 | Rh110 quench inactive | Apaf1 inh interf inactive
O=[N+]([O-])c1ccc(S(=O)(=O)Nc2nc(-c3ccccc3)cs2)cc1	none
Cc1ccc2c(C)c(C(=O)Nc3ccc(S(=O)(=O)Nc4onc(C)c4C)cc3)oc2c1	none
CCOC(=O)c1[nH]c2ccccc2c1NC(C)=O	none
COc1ccccc1C(CNC(=O)CNC(=O)c1ccccc1Cl)N1CCCC1 (configuration not stated)	Apaf-1 inh 61 (no result: GSTO1 inh, EBNA-1 inh) | Apaf-1 inh conf2 43 | Rh110 quench inactive | Apaf1 inh interf inactive
O=C1OC(N2C(=O)CC[C@H]2C(=O)Nc2ccc3c(c2)OCO3)c2ccccc21 (some centres not stated)	none
CC1(C(=O)Nc2cccc3ccccc23)CC1(Br)Br (configuration not stated)	Apaf-1 inh 56.2 | Apaf-1 inh conf2 inactive | Rh110 quench inactive
O=C1[C@H]2CCC=C[C@H]2[C@H](c2cccc(Br)c2)N1Cc1ccccc1	none (no result: ZTA counter, GSTO1 inh, EBNA-1 inh)
O=C(Nc1ccccc1NC(=O)c1ccc(F)cc1)c1ccc(F)cc1	none
O=[N+]([O-])c1ccc(N/N=C/c2ccc(O)c(O)c2O)c(S(=O)(=O)N2CCOCC2)c1	Apaf-1 inh 62.7 (no result: ZTA counter, GSTO1 inh, EBNA-1 inh, procasp3 activ, procasp7 counter) | Apaf-1 inh conf2 43.0 | Rh110 quench inactive | Apaf1 inh interf inactive
CCOc1cccc(NC(=O)C2CCCN(S(=O)(=O)c3ccc(-n4cnnn4)cc3)C2)c1 (configuration not stated)	none
Cc1cccc(NC(=O)Nc2cccc3ccccc23)c1	none
Fc1ccc(N2CCN(c3nc(CN4CCOCC4)nc4scc(-c5ccccc5)c34)CC2)cc1	Apaf-1 inh 41 | Apaf-1 inh conf2 inactive | Rh110 quench inactive
CCN(CC)C(=O)[C@H]1CC(CC(=O)NC/C=C(\C)CCC=C(C)C)C(=O)N2CCc3c([nH]c4ccc(OC)cc34)[C@]12C (some centres not stated)	Apaf-1 inh 42 (no result: ZTA counter, GSTO1 inh, EBNA-1 inh) | Apaf-1 inh conf2 inactive | Rh110 quench inactive
COc1ccc(-n2ccn(CC(=O)Nc3ccccc3OC)c(=O)c2=O)cc1	none
CCC(CN(C)C)Oc1cc(NCc2ccccc2)c2ncn(C(C)C)c2c1 (configuration not stated)	Apaf-1 inh 98 (no result: ZTA counter, GSTO1 inh, EBNA-1 inh) | Apaf-1 inh conf2 80 | Rh110 quench inactive | Apaf1 inh interf inactive
O=C1/C(=C/c2cccnc2)SC(=S)N1c1ccccc1	none
Cc1ccc(/C=C/c2onc(C)c2S(=O)(=O)N2CCC(C(=O)N3CCN(C)CC3)CC2)cc1	Apaf-1 inh 45 | Apaf-1 inh conf2 inactive | Rh110 quench inactive
NS(=O)(=O)c1ccc(NC(=O)Cc2cccs2)cc1	none (no result: ZTA counter, GSTO1 inh, EBNA-1 inh, procasp3 activ, procasp7 counter)
O=C(CCc1nc2ccccc2c(=O)[nH]1)NNC(=O)COc1cccc(F)c1	none (no result: GSTO1 inh, EBNA-1 inh)
COc1ccc(/C=N/Nc2cc(N3CCCC3)nc(N3CCCC3)n2)cc1	Apaf-1 inh 93, GSTO1 inh 36 | Apaf-1 inh conf2 96 | Rh110 quench inactive | Apaf1 inh interf inactive
CN(C)CCCN(C(=O)CCc1ccccc1)c1nc2ccc(Cl)cc2s1	Apaf-1 inh 44 | Apaf-1 inh conf2 inactive | Rh110 quench inactive
CC12CCC(=O)N1C(C(=O)NCCc1ccc(S(N)(=O)=O)cc1)CS2 (configuration not stated)	none
CCCCc1oc2ccccc2c1C(=O)c1cc(I)c(OCCN(CC)CC)c(I)c1	Apaf-1 inh 53 (no result: EBNA-1 inh, procasp3 activ, procasp7 counter) | Apaf-1 inh conf2 inactive | Rh110 quench inactive
CC(=O)Nc1ccc2c(c1)N(C(=O)CN(C)C)c1ccccc1CC2	Apaf-1 inh 43 | Apaf-1 inh conf2 inactive | Rh110 quench inactive
CCCN(CC(=O)Nc1ccccc1C)C(=O)C1CCN(c2ncnc3sc(C)c(C)c23)CC1	Apaf-1 inh 49 | Apaf-1 inh conf2 inactive | Rh110 quench inactive
CCN(CC(=O)Nc1ccc2c(c1)OCCO2)C(=O)/C=C/c1ccc(OC)cc1OC	Apaf-1 inh 64 | Apaf-1 inh conf2 inactive | Rh110 quench inactive
CC1(C)Cc2c(cnn2-c2cccc(F)c2)C(NC(=O)CCc2cnccn2)C1 (configuration not stated)	none
CCN1C(=O)CSc2ccc(C(=O)NC3CCCCC3)cc21	none
CCOC(=O)c1cnn(-c2c(Cc3ccccc3)c(C)nc3c(-c4ccccc4)c(C)nn23)c1N	Apaf-1 inh 62 | Apaf-1 inh conf2 55 | Rh110 quench inactive | Apaf1 inh interf inactive
CC(Oc1cccc(Cl)c1)C(=O)Nc1cc(S(=O)(=O)N2CCOCC2)ccc1N1CCCCC1 (configuration not stated)	Apaf-1 inh 47.7 | Apaf-1 inh conf2 43.5 | Rh110 quench inactive | Apaf1 inh interf inactive
COC(CNC(=O)c1cccnc1)OC	none
Oc1cc(NCCc2cccnc2)cc2cccnc12	Apaf-1 inh 56 (no result: ZTA counter, GSTO1 inh, EBNA-1 inh) | Apaf-1 inh conf2 47 | Rh110 quench inactive | Apaf1 inh interf inactive
O=C(COC(=O)c1ccccc1)NCC1CCCO1 (configuration not stated)	Apaf-1 inh 56 | Apaf-1 inh conf2 inactive | Rh110 quench inactive
COc1cc(/C=C/C(C)=O)cc(OC)c1OC	none
CC(C)N(C(=O)[C@H]1C[C@H](CC(=O)NCCCN(C)C)C(=O)N2CCc3c([nH]c4cc(-c5ccco5)ccc34)[C@]12C)C(C)C	Apaf-1 inh 52 (no result: ZTA counter, GSTO1 inh, EBNA-1 inh) | Apaf-1 inh conf2 inactive | Rh110 quench inactive
COc1ccc(-c2cc(C(F)(F)F)nc(N3CCOCC3)n2)cc1OC	none
COc1cccc(-c2nnc(SC(C(=O)c3c[nH]c4ccccc34)c3ccccc3)n2C)c1 (configuration not stated)	Apaf-1 inh 43 | Apaf-1 inh conf2 inactive | Rh110 quench inactive
CCOC(=O)C1=CNS(=O)(=O)NC1c1ccc(C(F)(F)F)cc1 (configuration not stated)	none (no result: ZTA counter, GSTO1 inh, EBNA-1 inh)
N#Cc1ccsc1NC(=O)CN1CCN(S(=O)(=O)c2ccccc2C(F)(F)F)CC1	none
c1ccc2c(C[C@@H]3CNCCN3CCC34CC5CC(CC(C5)C3)C4)cccc2c1	Apaf-1 inh 66 (no result: ZTA counter, GSTO1 inh, EBNA-1 inh) | Apaf-1 inh conf2 inactive | Rh110 quench inactive

Compound activity deposited in PubChem BioAssay by several laboratories.
